Series [1] in a line: Displacement of 2-(6-{1-[3-(4-Cyclohexylpiperazin-1-yl)propyl]-1,2,3,4-tetrahydronaphthalen-5-yloxy}hexyl)-5-dimethylamino-1H-isoindole-1,3(2H)-dione from sigma 2 receptor in human MCF7 cells after 45 mins by FACS analysis. The series is classed as cell-based. In a few lines:
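Intact, nonpermeabilized MCF7 cells incubated with competitor at 0.1 nmol/L–10 μmol/L followed by 100 nmol/L fluorescent σ2 tracer for 45 min at 37 °C. Washed twice with PBS, detached with dissociation solution, resuspended in PBS. Flow cytometry at 530 nm band-pass, 10 000 events; IC50 taken from displacement curve.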
In general terms: Flow cytometry measures light scatter and fluorescence of single cells or particles in a stream.

Series [2] in a line: Displacement of [3H]DTG from sigma 2 receptor in human MCF7 cells after 45 mins by FACS analysis. It counts as cell-based. (In general: In a radioligand displacement assay an active substance lowers the binding of a labelled ligand.)
The target in series [3] is Sigma non-opioid intracellular receptor 1 (Cavia porcellus, UniProt Q60492). The series is described as follows: Displacement of (+)-[3H]pentazocine from Dunkin guinea pig brain sigma 1 receptor.
Series [4] has as its system MCF7. Nature of the series: Binding affinity to sigma 2 receptor overexpressed in human MCF7 cells assessed as compound internalization by measuring cellular accumulation at 25 nmol/L after 45 mins by flow cytometry in presence of PB28. It counts as cell-based.
Series [5] in a line: Displacement of [3H]DTG from Wistar Hannover rat liver sigma 2 receptor.
The nature of series [6]: Drug uptake in perinuclear region of human MCF7 cells at 100 nM after 45 mins by spinning disk confocal microscopy. The series is classed as ADME, cell-based. The following applies: mcf7, 0.75 h, 0.1 µM. In a few lines: (§1)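 MCF7 cells seeded in chamber slides 24 h ahead, treated 45 min with 100 or 500 nM ligand, fixed in 2% PFA for 30 min at 37 °C, washed with PBS. Spinning-disk confocal imaging, background-corrected; subcellular localization assessed, nuclear signal from pixel intensity profiles. Excitation 405, 488 or 561 nm depending on fluorophore.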

Series [7] can be described thus: Drug uptake in nucleus of human MCF7 cells at 500 nM after 45 mins by spinning disk confocal microscopy. The series is classed as ADME, cell-based. Particulars: mcf7, 0.75 h, 0.5 µM. In a few lines: as §1
Series [8] is described as follows: Drug uptake in vesicle of human MCF7 cells at 100 to 500 nM after 45 mins by spinning disk confocal microscopy. It counts as ADME, cell-based. The following applies: mcf7, 0.75 h, 0.5 µM. In a few lines:
as §1

Series [9] can be described thus: Drug uptake in cytoplasm of human MCF7 cells at 100 to 500 nM after 45 mins by spinning disk confocal microscopy. It counts as ADME, cell-based. Particulars: mcf7, 0.75 h, 0.5 µM. The gist of the method: as §1
In series [10] the test system is MCF7. The series is described as follows: Binding affinity to sigma 2 receptor overexpressed in human MCF7 cells assessed as compound internalization by measuring cellular accumulation at 25 nmol/L after 45 mins by flow cytometry in presence of cis-1-cyclohexyl-4-[4-(2,6-difluorophenyl)cyclohexyl]piperazine. It counts as cell-based.
Series [11] concerns MCF7. The series is described as follows: Cellular uptake in human MCF7 cells at 50 to 100 nM after 20 to 40 mins by spinning disk confocal microscopy. Particulars: mcf7, 0.1 µM. The series is classed as ADME, cell-based. The gist of the method:
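Live and fixed MCF7 cells imaged by spinning-disk confocal microscopy from 50 nM ligand onward; intracellular fluorescence intensity followed over time after treatment. Excitation 405 nm […], 488 nm (green) or 561 nm (red channel), according to fluorophore.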

The subject of series [12] is MCF7. The series is described as follows: Cellular uptake in human MCF7 cells at 25 to 100 nmol/L after 45 mins […]. The series is classed as ADME, cell-based. Particulars: mcf7, 0.75 h.
Series [13] deals with MCF7. The series is described as follows: Binding affinity to sigma 2 receptor in human MCF7 cells at 100 nmol/L after 45 mins by FACS analysis in presence of DTG and (+)-pentazocine. It counts as cell-based.

SMILES strings stand for the structures. Active and inactive are the calls of the source. The calls are words filed in the database; no cut-off is given here.

Broadly, the IC50 is the point on the concentration scale where inhibition reaches its midpoint. Low values mean higher potency, high ones lower potency. In general, Ki refers to a measure of affinity in units of concentration, obtained from inhibition or displacement. Higher therefore signals lower affinity.

Sigma non-opioid intracellular receptor 1, sequence (Q60492 whole entry): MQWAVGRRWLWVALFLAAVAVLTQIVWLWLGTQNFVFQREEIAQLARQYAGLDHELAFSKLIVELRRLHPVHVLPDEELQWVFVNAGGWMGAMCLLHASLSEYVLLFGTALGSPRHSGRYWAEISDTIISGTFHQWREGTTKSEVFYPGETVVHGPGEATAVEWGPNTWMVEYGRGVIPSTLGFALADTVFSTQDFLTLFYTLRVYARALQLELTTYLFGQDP

As for `COc1cccc2c1CCCC2CCCN1CCN(C2CCCCC2)CC1` (stereo not given), the 50% inhibitory concentration (IC50) in series [1] was found to be 4.27 nM; in series [2], 1.2 nM.
With `Nc1ccc2c3c(cccc13)C(=O)N(CCCCCCOc1cccc3c1CCCC3CCCN1CCN(C3CCCCC3)CC1)C2=O` (stereo not given), the results for the Ki in series [3] and in [5] were 156 nM and 6.57 nM, respectively. Also, the outcome with MCF7 [4] and in the series on MCF7 [10] was inactive. Also, the Drug uptake result (in [6]; in series [7]; in series [8]; in [9]; with MCF7 [11]; in the series on MCF7 [12]) was “Active” each time.
Turning to `O=[N+]([O-])c1ccc(NCCCCCCOc2cccc3c2CCCC3CCCN2CCN(C3CCCCC3)CC2)c2nonc12` (stereo not given), the result in the series with MCF7 [4] and in the series on MCF7 [10] was inactive. The Drug uptake result (in [6]; in series [7]; in series [8]; in series [9]; with MCF7 [11]; in the series on MCF7 [12]) was “Active” in each case.
`O=[N+]([O-])c1ccc(NCCCCCCCCCCOc2cccc3c2CCCC3CCCN2CCN(C3CCCCC3)CC2)c2nonc12` (stereo not given): the Ki in series [3] was 258 nM; in [5] it was 31.2 nM.
As for `CCN(CC)c1ccc2cc(/C=C/C3=[N+](CCCCCC(=O)NCCCCCCOc4cccc5c4CCCC5CCCN4CCN(C5CCCCC5)CC4)c4ccccc4C3(C)C)c(=O)oc2c1.[Br-]` (stereo not given), the Ki in series [3] is 235 nM; in series [5] it was 161 nM. The Drug uptake result (in series [6]; in series [7]; in series [8]; in series [9]; in the series on MCF7 [11]) was “Active” each time.
For `CN(C)c1ccc2c(c1)C(=O)N(CCCCCCOc1cccc3c1CCCC3CCCN1CCN(C3CCCCC3)CC1)C2=O` (stereo not given), the inhibitory constant (Ki) in series [3] was 5.37 nM; in [5] it was 6.9 nM. In addition, the result in the series with MCF7 [4], in the series with MCF7 [13] and with MCF7 [10] was inactive. Also, the Drug uptake entry (in [6]; in series [7]; in series [8]; in series [9]; with MCF7 [11]; in the series on MCF7 [12]) was “Active” throughout.

The values above are taken from ChEMBL document CHEMBL3259578, “Novel derivatives of 1-cyclohexyl-4-[3-(5-methoxy-1,2,3,4-tetrahydronaphthalen-1-yl)propyl]piperazine (PB28) with improved fluorescent and σ receptors binding properties” (J Med Chem, 2014).
